Measurements from different studies.
Each line is one published result; the experiments were not run side by side.
Medium: plasma

O=C(Nc1cccnn1)N1CCN([C@@H]2CCOc3cc(C(F)(F)F)ccc32)CC1 gave a bioavailability of 41% (male Sprague-Dawley rat; oral; 0.3 mg/kg).
The bioavailability of Cc1ncc(C)n2nc(/C=C/c3nc(N4CCCC4)cc(N4CCOCC4)n3)nc12 is reported as 33% (male Sprague-Dawley rat; oral; 0.3 mg/kg).
CN(C)C(=O)Oc1cc(OC(=O)N(C)C)cc(-c2cc3ccc(O)cc3o2)c1 has a bioavailability of 3.01% (male rat; oral; 5 mg/kg).
CS(=O)(=O)Nc1ccc(-c2ccnc(Nc3ccc(-n4ccnn4)cc3)n2)cc1 gave a bioavailability of 5% (Sprague-Dawley rat; oral; 2 mg/kg).
The bioavailability of Cl.Cl.O=C(CCN1CCCCC1)c1ccc(-c2ccc(C(=O)CCN3CCCCC3)cc2)cc1 is reported as 24.2% (Sprague-Dawley rat; oral; 100 mg/kg).
Cn1cnc(Cn2c(=O)[nH]/c(=N\c3cc4cn(C)nc4cc3Cl)n(Cc3cc(F)c(F)cc3F)c2=O)n1 gave a bioavailability of 129% (male Sprague-Dawley rat; oral; 25 mg/kg).
For Cc1cnc(N2CC3(CCOCC3)C2)c(C(=O)Nc2ccc(C(=O)N3CCc4cc(C(=O)Nc5c(C)cccc5F)sc4-c4ccccc43)cc2)c1, the bioavailability was < 3% (rat; inhaled; 2.7 mg/kg; single dose).
For [2H]C([2H])(c1cc(F)c(F)cc1F)n1c(=O)n(Cc2ncn(C)n2)c(=O)[nH]/c1=N\c1cc2cn(C)nc2cc1Cl, the bioavailability was 117% (male Sprague-Dawley rat; oral; 25 mg/kg).
For C#Cc1ccc2c(c1)C(c1ccccn1)=NCc1c(-c3cnco3)ncn1-2, the bioavailability was 69% (male Sprague-Dawley rat; intraperitoneal; 10 mg/kg).
O=C([O-])C(=O)[O-].[NH-][C@@H]1CCCC[C@H]1[NH-].[Pt+4] (relative stereo) gave a bioavailability of 100% (rat; intravenous; 5 mg/kg).
COc1ncccc1-c1cnn2ccc(N3CCN(C(=O)OC(C)C)CC3)nc12 gave a bioavailability of 50% (rat; oral; 10 mg/kg).
N=c1c2c(-c3ccccc3)c(-c3ccccc3)n(Cc3ccccc3)c2ncn1[C@H]1CC[C@H](O)CC1 has a bioavailability of > 80% (male Sprague-Dawley rat; oral; 2 mg/kg; single dose).
CCC[C@@](N)(CO)CCc1ccc(OCCCCCC(C)C)cc1 gave a bioavailability of 35% (rat; oral; 30 mg/kg).
